Drawing on ChEMBL document CHEMBL1135736, “Synthesis and biological evaluation of a new furo[2,3-h]quinolin-2(1H)-one” (J Med Chem, 2002), this text covers Mortality, IC50 and Mean survival time for two compounds.

Molecules are shown by their SMILES. Bounds are passed on as bounds.

The species named for data set [1] is Mus musculus. Put plainly: Percent mortality observed when 0.3x10E-6 viable cells were injected and challenge performed 21 days after injection of photoinactivated cells. The data set is classed as organism-based. To be noted: in vivo, 504 h. The procedure, abridged: (§1)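 Mice, groups of 10, primed by ip injection of 5 × 10^6 Ehrlich cells. Before injection, these cells were photoinactivated with UVA light (2.7 kJ m-2) in the presence of 2 μM drug. Viable untreated Ehrlich cells were given later as the tumor challenge, at varying cell numbers and times after priming. Mortality (%) and mean survival time (days) were recorded.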

A short description of data set [2]: Antiproliferative effect on clonal growth of mammalian cells upon UVA irradiation. The data set is classed as functional. The note with it: light or radiation study, read-out: ID50. The procedure, abridged:
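CHO cells, clonal growth (colony-forming) inhibition. Cells given graded UVA doses in the presence of 2 µM drug. Reported ID50 is the UVA dose (kJ m-2) producing 50% inhibition, derived by probit analysis over several experiments.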

The species entered for data set [3] is Mus musculus. Put plainly: Mean survival time when 0.3x10E-6 viable cells were injected and challenge performed 15 days after injection of photoinactivated cells. To be noted: in vivo, 360 h. The class given is ADME, organism-based. The gist of the method:
as §1

Data set [4] is filed under the species Mus musculus. Put plainly: Mean survival time when 1x10E-6 viable cells were injected and challenge performed 21 days after injection of photoinactivated cells. The class given is ADME, organism-based. To be noted: in vivo, 504 h. The procedure, abridged:
as §1

Data set [5] is filed under the species Mus musculus. Put plainly: Percent mortality observed when 4x10E-6 viable cells were injected and challenge performed 21 days after injection of photoinactivated cells. The data set is classed as ADME, organism-based. The note with it: in vivo, 504 h. The procedure, abridged: as §1
The species named for data set [6] is Mus musculus. Put plainly: Percent mortality observed when 0.3x10E-6 viable cells were injected and challenge performed 15 days after injection of photoinactivated cells. The class given is organism-based. To be noted: in vivo, 360 h. The gist of the method: as §1
For data set [7], the species on record is Mus musculus. Put plainly: Mean survival time when 4x10E-6 viable cells were injected and challenge performed 21 days after injection of photoinactivated cells. The class given is ADME, organism-based. The note with it: in vivo, 504 h. The gist of the method: as §1
Data set [8] is filed under the species Mus musculus. Put plainly: Percent mortality observed when 0.3x10E-6 viable cells were injected and challenge performed 8 days after injection of photoinactivated cells. The note with it: in vivo, 192 h. The class given is ADME, organism-based. The gist of the method:
as §1

Data set [9] in a line: Antiproliferative effect on DNA synthesis of mammalian cells upon UVA irradiation. The class given is functional. The note with it: light or radiation study, read-out: ID50. The procedure, abridged:
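Ehrlich cells, DNA synthesis inhibition. Cells held with 2 µM drug and exposed to graded UVA doses. ID50 is the UVA dose (kJ m-2) giving 50% inhibition, calculated by probit analysis, pooled from several experiments.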

The species named for data set [10] is Mus musculus. In words: Mean survival time when 0.3x10E-6 viable cells were injected and challenge performed 8 days after injection of photoinactivated cells. The data set is classed as ADME, organism-based. To be noted: in vivo, 192 h. The procedure, abridged: as §1
The species entered for data set [11] is Mus musculus. Put plainly: Mean survival time when 0.3x10E-6 viable cells were injected and challenge performed 21 days after injection of photoinactivated cells. To be noted: in vivo, 504 h. The class given is ADME, organism-based. The procedure, abridged: as §1
For data set [12], the species on record is Mus musculus. Put plainly: Percent mortality observed when 1x10E-6 viable cells were injected and challenge performed 21 days after injection of photoinactivated cells. The class given is ADME, organism-based. The note with it: in vivo, 504 h. The procedure, abridged: as §1

Regarding `Cc1cc2c(o1)c(C)cc1c(CO)cc(=O)n(C)c12`, the Mortality in the data set listed under Mus musculus [1] came out at 0%; in the data set filed under Mus musculus [5], 100%; in the data set listed under Mus musculus [6] it was 35%; in the data set listed under Mus musculus [8], 70%; in the data set listed under Mus musculus [12], 30%. The IC50 was found to be 0.02 kJ m-2 in [2] and 0.65 kJ m-2 in data set [9]. For the same compound, the Mean survival time in the data set filed under Mus musculus [3] is 25 days; in the data set listed under Mus musculus [4] it was 10.6 days; in the data set filed under Mus musculus [7] it was 15.8 days; in the data set listed under Mus musculus [10], 21.3 days; in the data set listed under Mus musculus [11], greater than 60 days.
For the compound `COc1c2occc2cc2ccc(=O)oc12` [METHOXSALEN], the IC50 stood at 0.84 kJ m-2 in data set [2] and 36.6 kJ m-2 in data set [9].
